# Screening data: PubChem, several laboratories
# procasp3 activ – activators of human procaspase-3. recombinant procaspase-3 D3A, Ac-DEVD-pNA absorbance 405 nm. activation, % at 8.5 µM. 330,000 compounds, 0.11% hits. AID 463141;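 active = activation above the mean of all tested compounds plus 3 SD, cut at about 21% in these data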;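 note: 0% = DMSO alone and 100% = DMSO wells spiked with extra 5 µM PC-3 D3A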
# Target sequence (P42574 whole entry D9A/D28A/D175A): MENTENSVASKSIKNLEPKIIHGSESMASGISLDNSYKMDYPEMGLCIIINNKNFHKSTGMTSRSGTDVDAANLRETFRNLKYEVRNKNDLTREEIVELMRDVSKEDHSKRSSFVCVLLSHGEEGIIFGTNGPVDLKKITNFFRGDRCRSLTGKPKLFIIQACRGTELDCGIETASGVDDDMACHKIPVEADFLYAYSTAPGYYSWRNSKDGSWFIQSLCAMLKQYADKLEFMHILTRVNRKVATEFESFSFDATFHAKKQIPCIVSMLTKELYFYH
#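 Assay system: Procaspase-3 D3A mutant, all three cleavage aspartates alanine. Buffer or medium: Zinc-free HEPES saline buffer with Triton X-100. Times: 1 h compound preincubation, 2 h substrate hydrolysis at 25 °C. Measured by: 405 nm absorbance of p-nitroaniline, reads at 0 and 120 min. Read-out basis: percent activation relative to control range. Replicates: singlicate.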
# CR mimetic SO – caloric restriction mimetics inhibiting age-related superoxide in yeast; superoxide response (% of plate mean), % at 10 µM; S. cerevisiae aged cells, superoxide DHE fluorescence; stronger effect = lower value; 330,000 compounds, 0.18% hits;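 active = superoxide response under a set limit, about three screen SD below normal, cut at about 65% in these data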;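 note: yeast aged for seven days with compound at 30 °C before DHE staining; 100% = average MFI of all compound-treated wells on the plate with controls excluded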
# LANA-H2B inh – blocks KSHV LANA binding to histone H2A/H2B. Q9QR71. cell-free LANA-H2A/H2B peptide, fluorescence polarization. inhibition, % (test concentration not listed). 320,000 compounds, 0.6% hits; in the data active = inhibition mostly above about 10%, no sharp cut-off; inactive = mostly below about 6.7%
# ARFGAP1 inhibitor – inhibitors of rat ARFGAP1; Q62848; inhibition, % at 16.5 µM; 360,000 compounds, 0.26% hits; Arfgap1-stimulated ARF1 GTP hydrolysis, GDP FP detection;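 active = inhibition above a per-plate limit, mean inhibition of low control wells plus 3 SD, cut at about 25% in these data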;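 note: 0% = DMSO wells with enzyme and 100% = wells lacking Arfgap1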
#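 Material – truncated rat Arfgap1 GAP domain · Buffer or medium – HEPES-based buffer, pH 7.5 · Reagent – human ARF1(Δ1-17)-GTP substrate · Dosing – 16.5 µM single point, 1.26% DMSO · Schedule – GTP hydrolysis reaction 2 h at 25 °C · Technique – GDP detection by fluorescence polarization · Benchmarks – No-Arfgap1 wells (100%) versus DMSO full-reaction wells (0%) · Repeats – single replicate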
# ASAP1 GAP inh – ASAP1 ArfGAP inhibition; Q9ULH1; ASAP1-stimulated ARF1 GTP hydrolysis, GDP FP detection; inhibition, % at 16.5 µM; 360,000 compounds, 0.19% hits; in the data active = inhibition above about 25%;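 note: 0% = vehicle with enzyme and substrate and 100% = no enzyme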
# proCasp7 act – activates human procaspase-7, counter-screen for procaspase-3 activators | P55210 | 330,000 compounds, 0.093% hits | recombinant procaspase-7, Ac-DEVD-pNA absorbance 405 nm; D23A/D198A/D206A triple mutant, cannot self-cleave; scale: DMSO 0, 5 µM enzyme 100 | activation, % at 8.5 µM;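 active = percent activation above the screen-wide mean plus 3 SD, cut at about 25% in these data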
# Target sequence (P55210 whole entry D23A/D198A/D206A): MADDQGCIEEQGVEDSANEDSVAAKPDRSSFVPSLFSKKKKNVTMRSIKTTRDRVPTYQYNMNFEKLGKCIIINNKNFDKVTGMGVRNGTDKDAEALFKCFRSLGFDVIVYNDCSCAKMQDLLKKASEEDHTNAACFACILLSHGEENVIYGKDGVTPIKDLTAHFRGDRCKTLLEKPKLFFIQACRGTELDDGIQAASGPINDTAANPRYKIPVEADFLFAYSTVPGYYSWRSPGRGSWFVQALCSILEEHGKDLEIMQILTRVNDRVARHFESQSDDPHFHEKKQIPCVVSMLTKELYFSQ
#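 buffer or medium = Zinc-free HEPES/NaCl buffer, pH 7.4 | material = Procaspase-7 triple mutant (PC-7 D3A) | input = 2 µM procaspase-7 mutant as dispensed | signal = Epi-absorbance of released pNA at 405 nm, two timepoints | timing = 1 h preincubation, 2 h reaction | replicates = singlicate compound testing | evaluation = % activation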
# Numbers without * were called inactive; i = inactive; nt = no result given; + = active, no number; ! = not confirmed by another sample. In the library only some 1.2% were active in any assay of this set; here they are far more common.
SMILES,procasp3 activ,CR mimetic SO,LANA-H2B inh,ARFGAP1 inhibitor,ASAP1 GAP inh,proCasp7 act
CNCCCC1c2ccccc2C=Cc2ccccc21,-2,97,-5,-6,1,-1
CN(C(=O)c1cccc(NC(=O)Cc2ccc(NC(=O)C3CCN(C(=O)CCc4ccccc4)CC3)cc2)c1)C1CCCC1,nt,nt,nt,4,-4,nt
Cc1ccccc1-n1nc(C)c(N=O)c1N,10,95,30*,-3,-10,4
COC(=O)[C@]12C[C@H](CC(=O)NCCC(C)C)C(=O)N(Cc3ccc4c(c3)OCO4)C1=C[C@H](COCc1ccccc1)O[C@@H]2C,nt,nt,nt,-7,-5,nt
O=C(c1csc2c1CCCC2)n1cccn1,6,60*,0,6,-10,1
CCCc1ccc(S(=O)(=O)NCc2nnc(SC)n2C)cc1,-4,99,2,6,14,8
CCS(=O)(=O)CCn1c([N+](=O)[O-])cnc1C,9,108,11*,2,-12,5
O=C(N/N=C/c1ccc(O)cc1)c1cc(-c2ccc3c(c2)OCO3)n[nH]1,-1,88,2,26*,25,-5
CN(C)C(=O)CSc1nc2ccc(N3C(=O)c4ccccc4C3=O)cc2s1,4,117,-5,-4,1,-9
O=C(NCc1cccc(C(F)(F)F)c1)C1CCCN(c2ncccn2)C1 (stereo not drawn),-2,99,131*,-5,-6,-14
COc1cc(C(=O)Nc2ccc(NC(=O)C(C)C)nc2)cc(OC)c1OC,-4,84,15*,5,2,0
C[C@@H]1C(c2ccccc2)=NN(c2ccccc2)[C@H]1C(=O)N1CCOC1=O,-4,104,nt,-1,-11,3
O=C(O)CCc1nc2cc3ccccc3cc2[nH]1,7,100,-4,-8,-4,-7
N=c1n(Cc2ccc(Cl)cc2)c2ccccc2n1CC(O)COc1ccccc1 (stereo not drawn),-73,107,6,1,2,10
CN(CCNC(=O)c1ccc(CS(=O)(=O)c2ccc(Br)cc2)o1)CCc1ccccc1,3,109,19*,9,9,9
O=C(N/N=C/c1sc2ccccc2c1O)c1cccc2ccccc12,-9,77,+,9,6,-4
CCOC(=O)N1CCN(C(=O)/C=C/c2ccc(C(C)(C)C)cc2)CC1,7,98,37*,-9,-3,2
COC(=O)c1nn(-c2ccc(OC)cc2)ccc1=O,5,102,1,-11,0,8
COc1ccc(-c2[nH][nH]c(=O)c2NC(=O)c2ccccn2)cc1,nt,nt,nt,-12,2,nt
CC(=O)c1ccc(N2CCN(S(=O)(=O)c3cn(C)cn3)CC2)cc1,-3,106,8.8*,3,3,-11
Cc1oc2c(C)c3oc(=O)c(CCC(=O)NCCN4CCOCC4)c(C)c3cc2c1C,1,97,14*,2,4,-9
O=C(NC(c1ccccc1)c1ccsc1)C1CCN(CCOc2ccc(Cl)cc2Cl)CC1 (stereo not drawn),nt,nt,nt,-3,-3,nt
CCOC(=O)/C(C#N)=N/Nc1ccccc1C#N,-3,114,1,-4,7,-11
COc1ccc(C(=O)NC(=S)Nc2cccnc2)cc1[N+](=O)[O-],-5,48*,-1,4,-4,-8
COc1ccc(Cl)cc1-c1cc(C(=O)Nc2ccc(C)c(NS(C)(=O)=O)c2)[nH]n1,nt,nt,nt,8,2,nt
SMILES,procasp3 activ,CR mimetic SO,LANA-H2B inh,ARFGAP1 inhibitor,ASAP1 GAP inh,proCasp7 act
Cc1snc(S(=O)(=O)/C(C#N)=N/Nc2cccc(C(F)(F)F)c2)c1C#N,4,101,1,nt,nt,0
COc1ccccc1CNC(=O)C(C)n1cccc1C(=O)c1ccccc1 (stereo not drawn),8,73,-1,-14,-5,1
CC(=O)N1CCC(N2CCN(c3ccccc3F)CC2)CC1,5,124,17*,0,-4,-6
C=CCOCCN(C)C1=NS(=O)(=O)c2cc([N+](=O)[O-])ccc21,1,107,1,-10,11,3
COc1ccc(CNC(=O)c2cccc3c(-c4cccc(C(N)=O)c4)coc23)cc1OC,nt,nt,nt,1,8,nt
O=C(N/N=C/c1ccc(Br)s1)c1ccco1,0,i,2,-8,-5,4
CCC(=O)N1c2ccc(S(=O)(=O)NCCc3ccc(C)cc3)cc2CC1C (stereo not drawn),3,108,14*,2,-7,4
Cc1ccc(NC(=O)CC2OC(=O)c3ccccc32)cc1S(=O)(=O)N1CCCCCC1 (stereo not drawn),-1,80,11*,12,12,-4
COC(=O)c1ccc(S(=O)(=O)N2Cc3ccccc3C2)cc1,1,105,3,9,0,-1
O=C(CNC(=O)c1cccc(F)c1)N/N=C/c1ccc([N+](=O)[O-])s1,6,151,14*,5,8,-14
CCCCNc1nccnc1-c1cccc(C=O)c1,nt,nt,nt,-7,7,nt
CCCOc1ccc(/C=N/NC(=O)CSc2ccccn2)cc1OC,2,102,12*,14,-11,12
Cc1noc(C)c1CSc1nnc2n(-c3ccccc3)c(=O)c3ccccc3n12,-1,107,21*,6,5,5
c1cncc(CNc2c3c(nc4nnnn24)CCCC3)c1,-2,95,18*,1,2,-1
CC(C)c1cc(C(=O)Nc2cc(Cl)ccc2O)no1,4,92,13*,1,2,7
O=C(CS(=O)(=O)c1ccccc1)Nc1ccc(N2CCOCC2)cc1,-11,115,-8,5,-11,7
CN(C)C(=O)Oc1ccc[n+](C)c1,-1,104,74*!,13,3,-8
O=C(Nc1ccc(Oc2c(F)c(F)c(F)c(F)c2F)cc1)OC1CCN2Cc3ccccc3N=C12 (stereo not drawn),-2,100,15*,nt,nt,4
COc1ccc(C2C(C(=O)c3ccco3)=C(O)C(=O)N2CC2CCCO2)cc1OC (stereo not drawn),-1,109,19*,-9,0,-33
O=C(N/C(=C\c1ccco1)C(=O)N1CCCC1CO)c1ccccc1 (stereo not drawn),4,109,21*,14,-9,-9
CC(C(=O)NCc1ccc(Cl)cc1)n1cccc1C(=O)c1ccccc1 (stereo not drawn),-9,104,19*,-3,9,11
